Compound activity as filed in PubChem BioAssay.
MrgX1 allo act: allosterically activates human MrgX1 receptor signaling; B-score at 10 µM; MrgX1-HEK293, Fluo-4 calcium flux, FDSS; active compounds read high; 0.63% of 310,000 active; Q96LB2;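 active means plate-corrected calcium response at least 3 library SD above typical, normal starting fluorescence, not activating the receptor alone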;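 further: compound read alongside a low EC10 to EC30 dose of BAM8-22 agonist; peak minus trough fluorescence over baseline measured at the second addition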
Target sequence (Q96LB2 whole entry, looked up): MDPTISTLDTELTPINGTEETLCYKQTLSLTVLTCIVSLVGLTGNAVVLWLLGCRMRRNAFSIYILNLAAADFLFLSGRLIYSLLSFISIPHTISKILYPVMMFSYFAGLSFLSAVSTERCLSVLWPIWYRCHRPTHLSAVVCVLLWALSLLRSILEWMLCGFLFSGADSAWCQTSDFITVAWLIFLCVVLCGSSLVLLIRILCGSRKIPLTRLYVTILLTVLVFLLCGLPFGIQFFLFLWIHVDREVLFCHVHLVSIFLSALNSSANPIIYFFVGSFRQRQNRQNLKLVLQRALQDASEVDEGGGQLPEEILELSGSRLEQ
RGS4 act: potentiators or activators of RGS4 | 0.92% of 310,000 active | HEK293 M3R/inducible RGS4, carbachol calcium flux Fluo4; active compounds read low | B-score at 10 µM;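 active means B-score of the integrated calcium signal more than 4 SD below the library mean, with starting fluorescence not abnormally high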;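 further: negative B-score means reduced calcium response which marks RGS4 activation or potentiation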
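Also added: carbachol at ECmax as muscarinic agonist stimulus; Assay system: HEK293 cells with stable M3R and inducible RGS4; Timing: overnight RGS4 induction, 30 min dye load 37 °C, 20 min compound RT; Measured by: Fluo4-AM (2 µM) calcium-flux fluorescence, kinetic read.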
MrgX1 antagonist: antagonists of human MrgX1 receptor; Q96LB2; MRGX1-HEK293 calcium flux, Fluo-4, BAM8-22 antagonism; active compounds read low; B-score at 10 µM; 1.3% of 310,000 active;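 active means calcium-response B-score plate-corrected more than 3 library SD below zero, starting fluorescence within 5 deviations, no agonist response on first addition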;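 further: peak minus trough fluorescence over baseline after final BAM8-22 challenge near maximal dose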
RGS4 inh: inhibitors of human RGS4; AID 463165; P49798; 0.45% of 310,000 active; B-score at 10 µM; HEK293 M3R/RGS4 inducible, Fluo-4 calcium flux; active compounds read high; triggered by carbachol at its EC20;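 active means B-score, a plate-corrected calcium signal, over three deviations above library mean, with baseline fluorescence within five deviations of library mean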;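 further: RGS4 expression induced by doxycycline in cells with stable M3 receptor; B-score is computed from the integrated fluorescence ratio over baseline after carbachol; higher B-score means a larger calcium signal and so more RGS4 inhibition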
Target sequence (P49798 whole entry, looked up): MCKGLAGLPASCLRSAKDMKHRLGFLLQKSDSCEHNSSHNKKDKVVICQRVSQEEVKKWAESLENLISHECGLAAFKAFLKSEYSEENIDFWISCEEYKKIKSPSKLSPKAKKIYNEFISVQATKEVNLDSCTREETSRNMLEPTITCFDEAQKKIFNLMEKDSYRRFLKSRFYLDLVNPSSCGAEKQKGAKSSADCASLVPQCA
MrgX1 agonist: activates human MrgX1 receptor signaling. 0.44% of 310,000 active. Q96LB2. MrgX1-HEK293 cells, Fluo-4 calcium fluorescence, agonist mode; active compounds read high. AID 588627. B-score at 10 µM;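 active means calcium response B-score plate-corrected fluorescence ratio at least 3 library SD, with starting fluorescence B-score inside 5 SD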
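Material – MrgX1-expressing HEK293 cells · Input – 15,000 cells seeded per well · Dosing – compound as first of three additions · Times – overnight seeding, then 1 h dark dye loading · Measured by – kinetic Fluo-4 NW fluorescence of intracellular calcium · Read-out – B-scored fluorescence response ratio · Benchmarks – positive and negative control wells on each plate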
MrgX1 PAM conf: reconfirmed allosteric activator of human MrgX1 receptor; 13% of 1,200 active; shares compounds with MrgX1 allo act; activation (ratio percentage), % at 10 µM; MrgX1-HEK293, Fluo-4 calcium fluorescence, FDSS; AID 602413;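 active means ratio at least 3 SD above the weak peptide control, stable starting fluorescence, no direct agonism earlier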;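 further: compound followed by low BAM8-22 agonist challenge near EC20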
HEK293 Ca flux: counter-screen for MrgX1 antagonists: effect in parental HEK293 cells; Fluo-4 calcium fluorescence, FDSS; fluorescence ratio F(max-min)/F0 at 10 µM; 2% of 4,000 active; shares compounds with MrgX1 antagonist;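 active means duplicate-averaged calcium fluorescence ratio at least three times the standard deviation of buffer wells, a nonspecific response in parental cells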
HEK293 Ca counter: activity in parental HEK293 cells without MrgX1. shares compounds with MrgX1 antagonist. parental HEK293 calcium flux, Fluo-4 fluorescence ratio; active compounds read high. fluorescence ratio F(max-min)/F0 at 10 µM. 0.4% of 4,000 active;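 active means calcium fluorescence ratio, averaged over duplicates, at least 3 SD of the buffer-well ratio, meaning a nonspecific response in receptor-free cells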;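 further: untransfected parental HEK293 lacking MrgX1 used as counterscreen for MrgX1 allosteric activators; fluorescence change taken during the second addition on a kinetic imager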
HEK293 Ca cntr2: MrgX1 activator counter-screen hit in parental HEK293 cells | shares compounds with MrgX1 antagonist | Fluo-4 calcium fluorescence (FDSS); active compounds read high | fluorescence ratio F(max-min)/F0 at 10 µM | 8.7% of 4,000 active | AID 624115;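 active means calcium fluorescence ratio at least three times the spread of buffer wells, meaning a non-specific response in parental cells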
The depositor's hits bear a star. Rows were chosen to be rich in hits. Some 3.5% of all compounds tested hit in one or more screens of this group.

Results for Cc1ccc(-n2[nH]c(C)c(/C=N/Nc3ccc([N+](=O)[O-])cc3[N+](=O)[O-])c2=O)cc1 ?
MrgX1 allo act: inactive; RGS4 act: inactive; MrgX1 antagonist: inactive; RGS4 inh: inactive; MrgX1 agonist: inactive

Results for O=C(CCCC(=O)N(c1ccc(F)cc1)C(C(=O)NC1CCCC1)c1ccc(O)cc1)Nc1ccccn1 (stereo not given) ?
MrgX1 allo act: inactive; RGS4 act: inactive; MrgX1 antagonist: inactive; RGS4 inh: inactive; MrgX1 agonist: inactive

How did COC(=O)c1ccc(-n2nnnc2SCC(=O)Nc2ccccc2F)cc1 do in these assays?
MrgX1 allo act: inactive; RGS4 act: inactive; MrgX1 antagonist: inactive; RGS4 inh: inactive; MrgX1 agonist: inactive

How did CC1CCCC(NC(=O)Cn2cc3c(n2)CCCCC3)C1C (stereo not given) do in these assays?
MrgX1 allo act: 6.5*; RGS4 act: inactive; MrgX1 antagonist: inactive; RGS4 inh: inactive; MrgX1 agonist: inactive; MrgX1 PAM conf: inactive; HEK293 Ca flux: inactive; HEK293 Ca counter: inactive; HEK293 Ca cntr2: inactive

Results for S=C(Nc1ccccc1Cl)Nc1ccc(Cl)cc1Cl ?
MrgX1 allo act: inactive; RGS4 act: inactive; MrgX1 antagonist: inactive; RGS4 inh: inactive; MrgX1 agonist: inactive

What do the screens show for `Nc1nc(-c2ccccn2)nc(N)c1Cc1c(F)cccc1Cl`?
MrgX1 allo act: inactive; RGS4 act: inactive; MrgX1 antagonist: inactive; RGS4 inh: inactive; MrgX1 agonist: inactive

What do the screens show for `Cc1ccc(NC2=C(Cl)C(=O)OC2OC(=O)c2ccc(C)cc2)cc1` (stereo not given)?
MrgX1 allo act: 8.6*; RGS4 act: inactive; MrgX1 antagonist: inactive; RGS4 inh: inactive; MrgX1 agonist: inactive; MrgX1 PAM conf: inactive; HEK293 Ca flux: inactive; HEK293 Ca counter: inactive; HEK293 Ca cntr2: inactive

How did Cc1ccc(N2C(=O)/C(=C\c3ccc(C(C)C)cc3)N=C2SC2CCOC2=O)cc1 (stereo not given) do in these assays?
MrgX1 allo act: inactive; RGS4 act: inactive; MrgX1 antagonist: inactive; RGS4 inh: inactive; MrgX1 agonist: inactive

How did COc1ccc2[nH]c(=O)c(CN(Cc3cccnc3)Cc3nnnn3CC3CCCO3)cc2c1 (stereo not given) do in these assays?
MrgX1 allo act: 26*; RGS4 act: inactive; MrgX1 antagonist: inactive; RGS4 inh: inactive; MrgX1 agonist: inactive; MrgX1 PAM conf: inactive; HEK293 Ca flux: inactive; HEK293 Ca counter: inactive; HEK293 Ca cntr2: inactive

What do the screens show for `COc1ccc(OC)c(NC(=O)CCN2CC(C)OC(C)C2)c1` (stereo not given)?
MrgX1 allo act: inactive; RGS4 act: inactive; MrgX1 antagonist: inactive; RGS4 inh: inactive; MrgX1 agonist: inactive

What do the screens show for `CCOC(=O)C1CCCN(C(=O)c2cc3cc(F)ccc3[nH]2)C1` (stereo not given)?
MrgX1 allo act: 7.9*; RGS4 act: inactive; MrgX1 antagonist: inactive; RGS4 inh: inactive; MrgX1 agonist: inactive; MrgX1 PAM conf: inactive; HEK293 Ca flux: inactive; HEK293 Ca counter: inactive; HEK293 Ca cntr2: inactive

Results for Cc1cccc[n+]1CCCCCCCCCC[n+]1ccccc1C ?
MrgX1 allo act: inactive; RGS4 act: inactive; MrgX1 antagonist: inactive; RGS4 inh: inactive; MrgX1 agonist: inactive

How did CC(CCc1ccccc1)NC(=S)NC(=O)c1ccco1 (stereo not given) do in these assays?
MrgX1 allo act: 14*; RGS4 act: inactive; MrgX1 antagonist: inactive; RGS4 inh: inactive; MrgX1 agonist: inactive; MrgX1 PAM conf: inactive; HEK293 Ca flux: inactive; HEK293 Ca counter: inactive; HEK293 Ca cntr2: inactive

Results for CCCCc1cc(=O)oc2cc(OC(C)C(=O)NCc3ccccn3)c(Cl)cc12 (stereo not given) ?
MrgX1 allo act: 13*; RGS4 act: inactive; MrgX1 antagonist: inactive; RGS4 inh: inactive; MrgX1 agonist: inactive; MrgX1 PAM conf: inactive; HEK293 Ca flux: inactive; HEK293 Ca counter: inactive; HEK293 Ca cntr2: inactive

What do the screens show for `N#CC1=C(N)Oc2c(ccc3ccccc23)C1c1ccsc1` (stereo not given)?
MrgX1 allo act: 14*; RGS4 act: inactive; MrgX1 antagonist: inactive; RGS4 inh: inactive; MrgX1 agonist: inactive; MrgX1 PAM conf: inactive; HEK293 Ca flux: inactive; HEK293 Ca counter: inactive; HEK293 Ca cntr2: inactive

Results for CC1C(=O)N(Cc2ccccc2F)c2ccccc2N1C(=O)c1c(F)cccc1F (stereo not given) ?
MrgX1 allo act: 9*; RGS4 act: inactive; MrgX1 antagonist: inactive; RGS4 inh: inactive; MrgX1 agonist: inactive; MrgX1 PAM conf: inactive; HEK293 Ca flux: inactive; HEK293 Ca counter: inactive; HEK293 Ca cntr2: inactive

How did CCn1c(/N=C/c2ccccc2NS(=O)(=O)c2ccc(C)cc2)nc2ccccc21 do in these assays?
MrgX1 allo act: 14*; MrgX1 antagonist: inactive; MrgX1 agonist: inactive; MrgX1 PAM conf: inactive; HEK293 Ca flux: inactive; HEK293 Ca counter: inactive; HEK293 Ca cntr2: inactive

How did CC(=O)N1CCSc2ccc(S(=O)(=O)NCCc3ccc(C)cc3)cc21 do in these assays?
MrgX1 allo act: 6.9*; RGS4 act: inactive; MrgX1 antagonist: inactive; RGS4 inh: inactive; MrgX1 agonist: inactive; MrgX1 PAM conf: inactive; HEK293 Ca flux: inactive; HEK293 Ca counter: inactive; HEK293 Ca cntr2: inactive

How did COc1ccc(C(=O)C2CCN(CC(=O)Nc3ccc(OC)cc3OC)CC2)cc1 do in these assays?
MrgX1 allo act: 7.5*; RGS4 act: inactive; MrgX1 antagonist: inactive; RGS4 inh: inactive; MrgX1 agonist: inactive; MrgX1 PAM conf: inactive; HEK293 Ca flux: inactive; HEK293 Ca counter: inactive; HEK293 Ca cntr2: inactive

How did CSCCC(NC(=O)c1cccc(C)c1)C(=O)OCN1C(=O)c2ccccc2C1=O (stereo not given) do in these assays?
MrgX1 allo act: inactive; RGS4 act: inactive; MrgX1 antagonist: inactive; RGS4 inh: inactive; MrgX1 agonist: inactive

What do the screens show for `CCC(=O)NC(=S)NNC(=O)c1ccc([N+](=O)[O-])cc1`?
MrgX1 allo act: inactive; RGS4 act: inactive; MrgX1 antagonist: inactive; RGS4 inh: inactive; MrgX1 agonist: inactive

What do the screens show for `NC1=NC[C@@H](Cc2ccc(O)cc2)N1CCc1cccc2ccccc12`?
MrgX1 allo act: inactive; RGS4 act: inactive; MrgX1 antagonist: inactive; RGS4 inh: inactive; MrgX1 agonist: inactive
